Assay results from ChEMBL document CHEMBL5528081 (J Med Chem, 2024).
pIC50: −log10 of the molar value.

Columns and labels:
[1] = Inhibition of V-ATPase-dependent lysosomal acidification in human CD4 positive T cells transduced with replication defective HIV containing GFP reporter (delta GPE) assessed as fluorescence of pH-sensitive Lysotracker dye incubated for 24 hrs by flow cytometry; format: cell-based; details: CD4+ T cell
Method in brief: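 CD8-depleted PHA/IL-2-activated primary CD4+ T cells spinoculated with VSV-G-pseudotyped HIV ΔGPE, 48 h later plated 1×10^5/well and treated 24 h with serial dilutions (top 1000 nM, final IL-2 50 U/mL).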

[2] = Inhibition of Nef protein-dependent MHC-1 HLA-A2 down modulation in human CD4 positive T cells transduced with replication defective HIV containing GFP reporter (delta GPE) assessed as restoration of MHC-1 measured after 24 hrs by HLA-A2 staining based flow cytometry; format: cell-based, Human immunodeficiency virus, CD4+ T cell
[3] = Cytotoxicity against human CD4 positive T cells transduced with replication defective HIV containing GFP reporter (delta GPE) assessed as cell viability by measuring vital dye uptake incubated for 72 hrs by flow cytometric assay; format: toxicity, cell-based; details: for CC50 at 72 h: read-out: TC50
Method in brief: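 Primary human PBMCs, CD8-depleted, PHA-L (10 ug/mL) then IL-2 activated; donor-matched mock-transduced cells plated 1×10^5/well in R10 with IL-2 (final 50 U/mL), compounds serially diluted from DMSO stocks (top 1000 nM), 72 h.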

[4] = Therapeutic ratio, ratio of IC50 for Cytotoxicity against human CD4 positive T cells transduced with replication defective HIV containing GFP reporter (delta GPE) to IC50 for Inhibition of Nef protein-dependent MHC-1 HLA-A2 down modulation in human CD4 positive T cells transduced with replication defective HIV containing GFP reporter (delta GPE); format: toxicity, cell-based; details: read-out: Ratio IC50
Method in brief: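 Primary human CD4+ T cells (PBMC, CD8-depleted, PHA then IL-2 activated) spinoculated with VSV-G-pseudotyped ΔGPE reporter; 48 h later treated with serial dilutions in R10 + 50 U/mL IL-2, top 1000 nM.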

[5] = Neutralization ratio, ratio of IC50 for Inhibition of V-ATPase-dependent lysosomal acidification in human CD4 positive T cells transduced with replication defective HIV containing GFP reporter (delta GPE) to IC50 for Inhibition of Nef protein-dependent MHC-1 HLA-A2 down modulation in human CD4 positive T cells transduced with replication defective HIV containing GFP reporter (delta GPE)
CD4+ T cell = details: Human immunodeficiency virus, dose 0.05-10 nM
[6] = Human immunodeficiency virus 1, CD4+ T cell, 24 h

Row | Structure (SMILES) | pIC50 [2, 6] | selectivity ratio [4] | Ratio IC50 [5] | further results
1 | COc1cc2c(O)c3c(c(-c4ccc5c(c4)OCO5)c2cc1OC)C(=O)OC3 [DIPHYLLIN] | < 6.00 |  |  | pIC50 [1]: < 6.00; IC50 at 72 h [3]: > 1000 nM
2 | C/C=C/[C@H]1O[C@@](O)([C@@H](C)[C@H](O)[C@H](C)[C@H]2OC(=O)/C(OC)=C/C(C)=C/[C@@H](C)[C@@H](O)[C@@H](CC)[C@@H](OC(C)=O)[C@H](C)C/C(C)=C/C=C/[C@@H]2OC)C[C@@H](OC(C)=O)[C@@H]1C | 8.44 | 2.5 | 5.4 | 
3 | C=C/C=C/C(=O)O[C@@H]1C[C@](O)([C@@H](C)[C@H](O)[C@H](C)[C@H]2OC(=O)/C(OC)=C/C(C)=C/[C@@H](C)[C@@H](O)[C@@H](C)C/C(C)=C/C=C/[C@@H]2OC)O[C@H](C(C)C)[C@H]1C | 7.77 | 1.4 | 1.5 | 
4 | CO/C1=C\C(C)=C\[C@@H](C)[C@@H](O)[C@@H](C)C/C(C)=C/C=C/[C@H](OC)[C@@H]([C@@H](C)[C@@H](O)[C@H](C)[C@@]2(OC)C[C@@H](O)[C@H](C)[C@@H](C(C)C)O2)OC1=O | 7.92 | 1.2 | 2.3 | 
5 | C/C=C/[C@H]1O[C@@](O)([C@@H](C)[C@H](O)[C@H](C)[C@H]2OC(=O)/C(OC)=C/C(C)=C/[C@@H](C)[C@@H](O)[C@@H](CC)[C@@H](O)[C@H](C)C/C(C)=C/C=C/[C@@H]2OC)C[C@@H](O[C@H]2C[C@@H](OC(C)=O)[C@H](OC(N)=O)[C@@H](C)O2)[C@@H]1C |  | 8.5 |  | 
6 | C/C=C/[C@H]1O[C@@H]([C@@H](C)[C@H](O)[C@H](C)[C@H]2OC(=O)/C(OC)=C/C(C)=C/[C@@H](C)[C@@H](O)[C@@H](CC)[C@@H](O)[C@H](C)C/C(C)=C/C=C/[C@@H]2O)C[C@@H](O)[C@@H]1C | 6.40 |  |  | 
7 | CO/C1=C\C(C)=C\[C@@H](C)C(=O)[C@@H](C)C/C(C)=C/C=C/[C@H](OC)[C@@H]([C@@H](C)[C@@H](O)[C@H](C)[C@@]2(O)C[C@@H](O)[C@H](C)[C@@H](C(C)C)O2)OC1=O |  |  |  | pIC50 ([2]; cd4+ t cell): < 6.00
8 | C/C=C/[C@H]1O[C@@](O)([C@@H](C)[C@H](O)[C@H](C)[C@H]2OC(=O)/C(OC)=C/C(C)=C/[C@@H](C)[C@@H](O)[C@@H](C)[C@@H](O)[C@H](C)C/C(C)=C/C=C/[C@@H]2OC)C[C@@H](O[C@H]2C[C@@H](OC(C)=O)[C@H](OC(N)=O)[C@@H](C)O2)[C@@H]1C | 9.18 | 8 | 21 | 
9 | CO/C1=C\C(C)=C\[C@@H](C)[C@@H](O)[C@@H](C)C/C(C)=C/C=C/[C@H](OC)[C@@H]([C@@H](C)[C@@H](O)[C@H](C)[C@@]2(O)C[C@@H](O[C@@H]3O[C@@H](C)[C@H](O)[C@@H](O)[C@H]3OC)[C@H](C)[C@@H](C(C)C)O2)OC1=O |  |  |  | CC50 at 72 h [3]: 1.4 nM
10 | C/C=C/[C@H]1O[C@@](O)([C@@H](C)[C@H](O)[C@H](C)[C@H]2OC(=O)/C(OC)=C/C(C)=C/[C@@H](C)[C@@H](O)[C@@H](CC)[C@@H](OC(C)=O)[C@H](C)C/C(C)=C/C=C/[C@@H]2OC)C[C@@H](O[C@H]2C[C@@H](OC(C)=O)[C@H](OC(N)=O)[C@@H](C)O2)[C@@H]1C |  |  |  | inhibition (CD4+ T cell): Dose-Dependent Effect
11 | C/C=C/[C@H]1O[C@@](O)([C@@H](C)[C@H](O)[C@H](C)[C@H]2OC(=O)/C(OC)=C/C(C)=C/[C@@H](C)[C@@H](O)[C@@H](CC)[C@@H](O)[C@H](C)C/C(C)=C/C=C/[C@@H]2OC)C[C@@H](O[C@H]2C[C@@H](OC(C)=O)[C@H](OC(C)=O)[C@@H](C)O2)[C@@H]1C | 9.14 | 1.8 | 4.2 | 
12 | CC[C@H]1OC(=O)[C@H](C)[C@@H](O[C@@H]2O[C@H](C)C[C@H](N(C)C)[C@H]2O)[C@@H](C)C[C@@H](C)C(=O)/C=C/[C@H]1C | < 6.00 |  |  | pIC50 [1]: < 6.00; IC50 at 72 h [3]: > 1000 nM
13 | CO/C1=C\C(C)=C\[C@@H](C)[C@@H](O)[C@@H](C)C/C(C)=C/C=C/[C@H](OC)[C@@H]([C@@H](C)[C@@H](O)[C@H](C)[C@H]2C=C(O)[C@H](C)[C@@H](C(C)C)O2)OC1=O | 6.85 | 1.6 | 2.6 | 
14 | CO[C@H]1/C=C/O[C@@]2(C)Oc3c(C)c(O)c4c(O)c(c(/C=N/N5CCN(C)CC5)c(O)c4c3C2=O)NC(=O)/C(C)=C\C=C\[C@H](C)[C@H](O)[C@@H](C)[C@@H](O)[C@@H](C)[C@H](OC(C)=O)[C@@H]1C [RIFAMPIN] | < 6.00 |  |  | pIC50 [1]: < 6.00; IC50 at 72 h [3]: > 1000 nM
15 | CNC(=O)O[C@@H](CC(C)C)c1nc([C@H]2OC(=O)/C(C)=C/C/C(C)=C/[C@@H](O)[C@@H](C)\C=C(C)/C=C(C)\C=C\[C@@H](O)[C@H](C)[C@H](OC)/C(C)=C/C=C/[C@@H]2C)cs1 [ARCHAZOLID A] |  |  |  | pIC50 ([2]; cd4+ t cell): 9.33
16 | C/C=C/C=C/[C@H]1O[C@@](O)([C@@H](C)[C@H](O)[C@H](C)[C@H]2OC(=O)/C(OC)=C/C(C)=C/[C@@H](C)[C@@H](O)[C@@H](C)C/C(C)=C/C=C/[C@@H]2OC)C[C@@H](O[C@H]2C[C@@H](O)[C@H](O)[C@@H](C)O2)[C@@H]1C |  |  |  | CC50 at 72 h [3]: 1.3 nM
17 | CO/C1=C\C(C)=C\[C@@H](C)[C@@H](O)[C@@H](C)C/C(C)=C/C=C/[C@H](OC)[C@@H]([C@@H](C)[C@@H](O)[C@H](C)[C@H]2C[C@@H](O)[C@H](C)[C@@H](C(C)C)O2)OC1=O | 7.47 | 1.4 | 4.1 | 
18 | CC[C@H]1OC(=O)C(C)C(O)[C@@H](C)C[C@@H](C)C(=O)/C=C/[C@H]1C (stereo partly drawn) | 6.46 |  |  | pIC50 [1]: 5.76; IC50 at 72 h [3]: 140 nM
19 | C/C=C/[C@H]1O[C@@](O)([C@@H](C)[C@H](O)[C@H](C)[C@H]2OC(=O)/C(OC)=C/C(C)=C/[C@@H](C)[C@@H](O)[C@@H](CC)[C@@H](OC(C)=O)[C@H](C)C/C(C)=C/C=C/[C@@H]2OC)C[C@@H](O[C@H]2C[C@@H](OC(C)=O)[C@H](OC(C)=O)[C@@H](C)O2)[C@@H]1C | 8.55 | 1.8 | 3.6 | 
20 | C/C=C/[C@H]1O[C@@H]([C@@H](C)[C@H](O)[C@H](C)[C@H]2OC(=O)/C(OC)=C/C(C)=C/[C@@H](C)[C@@H](O)[C@@H](CC)[C@@H](O)[C@H](C)C/C(C)=C/C=C/[C@@H]2OC)C[C@@H](O)[C@@H]1C | 8.35 |  |  | 
21 | CCCCC(=O)O[C@@H]1C[C@](O)([C@@H](C)[C@H](O)[C@H](C)[C@H]2OC(=O)/C(OC)=C/C(C)=C/[C@@H](C)[C@@H](O)[C@@H](C)C/C(C)=C/C=C/[C@@H]2OC)O[C@H](C(C)C)[C@H]1C | 7.43 | 1.4 | 1.5 | 
22 | CO/C1=C\C(C)=C\[C@@H](C)[C@@H](O)[C@@H](C)C/C(C)=C/C=C/[C@H](OC)[C@@H]([C@@H](C)[C@@H](O)[C@H](C)[C@H]2C[C@@H](OC)[C@H](C)[C@@H](C(C)C)O2)OC1=O | 7.70 | 1.4 | 2.7 | 
23 | C/C=C/[C@H]1O[C@@](O)([C@@H](C)[C@H](O)[C@H](C)[C@H]2OC(=O)/C(OC)=C/C(C)=C/[C@@H](C)[C@@H](O)[C@@H](CC)[C@@H](O)[C@H](C)C/C(C)=C/C=C/[C@@H]2OC)C[C@@H](OC(C)=O)[C@@H]1C | 8.92 | 5.8 | 5.6 | 
24 | CO/C1=C\C(C)=C\[C@@H](C)[C@@H](O)[C@@H](C)C/C(C)=C/C=C/[C@H](OC)[C@@H]([C@@H](C)[C@@H](O)[C@H](C)[C@@]2(O)C[C@@H](OC(=O)c3ccccc3)[C@H](C)[C@@H](C(C)C)O2)OC1=O |  |  |  | pIC50 [1]: 6.89
25 | CCCCCCCCC(=O)O[C@@H]1C[C@](O)([C@@H](C)[C@H](O)[C@H](C)[C@H]2OC(=O)/C(OC)=C/C(C)=C/[C@@H](C)[C@@H](O)[C@@H](C)C/C(C)=C/C=C/[C@@H]2OC)O[C@H](C(C)C)[C@H]1C | 6.89 | 1.1 | 1.2 | 
26 | CO/C1=C\C(C)=C\[C@@H](C)C(=O)[C@@H](C)C/C(C)=C/C=C/[C@H](OC)[C@@H]([C@@H](C)[C@@H](O)[C@H](C)[C@@]2(O)CC(=O)[C@H](C)[C@@H](C(C)C)O2)OC1=O |  |  |  | pIC50 ([2]; cd4+ t cell): < 6.00
